Consider eight compounds from ChEMBL document CHEMBL1124972, “Antiatherosclerotic agents. A structurally novel bivalent inhibitor of acylCoA:cholesterol O-acyltransferase with systemic activity” (J Med Chem, 1990).

Assay [1] has as its target T1, Acyl-CoA:cholesterol acyltransferase (Oryctolagus cuniculus, UniProt Q95214).
T1 sequence (Q95214 whole entry): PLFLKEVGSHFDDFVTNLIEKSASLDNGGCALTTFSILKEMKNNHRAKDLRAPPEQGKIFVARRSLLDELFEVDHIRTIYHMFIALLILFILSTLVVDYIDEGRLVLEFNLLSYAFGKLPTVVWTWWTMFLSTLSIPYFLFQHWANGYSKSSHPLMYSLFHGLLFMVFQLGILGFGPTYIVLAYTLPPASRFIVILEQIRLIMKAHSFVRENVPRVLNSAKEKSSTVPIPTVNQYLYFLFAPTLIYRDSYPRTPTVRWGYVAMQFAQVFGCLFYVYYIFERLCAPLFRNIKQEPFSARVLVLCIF
The experiment in a line: In vitro inhibitory activity against Acyl coenzyme A:cholesterol acyltransferase. The method in brief:
(§1)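 Cellular assay: Fu5AH cells cultured with [³H]cholesterol-labeled hyperlipemic plasma lipoproteins; inhibition of [³H]cholesteryl ester synthesis and accumulation measured; IC50 given in μg/mL.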

The test system of assay [2] is Oryctolagus cuniculus. The assay can be described thus: Tested in vivo for plasma cholesterol levels in Netherland Dwarf rabbit. The assay is classed as functional, organism-based. In short, it runs like this: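 Netherland Dwarf rabbits fed cholesterol-containing atherogenic diet, with test agent at 50 mg/kg; plasma total cholesterol in mg/dL measured, alongside aortic lesion surface involvement; means ±SEM of 8 animals per group.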

The target in assay [3] is T2, Acyl-CoA:cholesterol acyltransferase (Oryctolagus cuniculus) (UniProt Q95214).
T2 sequence (whole entry): T1 sequence (Q95214 whole entry)
The experiment in a line: Arterial Acyl coenzyme A:cholesterol acyltransferase activity was measured in vitro in rabbit aorta after administration of 50 mg/Kg. The assay is classed as functional, organism-based. In short, it runs like this: (§2)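 Rabbits given 10-day cholesterol feeding to raise arterial ACAT, then dosed orally at 50 mg kg⁻¹ day⁻¹ for 6 days; aortas excised, incubated in vitro with [1-14C]oleate for 3 h; ACAT activity as cholesteryl [14C]oleate formed, dpm/100 mg wet weight aorta; means of 2 animals per group.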

The subject of assay [4] is Oryctolagus cuniculus. The assay can be described thus: Tested in vivo for atheromatous lesion development in Netherland Dwarf rabbit. It is filed as functional. In short, it runs like this:
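Netherland Dwarf rabbits on cholesterol-containing atherogenic diet, dosed at 50 mg/kg; aortic lesion formation scored as % surface involvement, with plasma total cholesterol (mg/dL); means (±SEM) of 8 animals per group.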

Assay [5] has as its system Sterol O-acyltransferase 1 (Rattus norvegicus). The assay can be described thus: Reduction of ACAT activity after treatment was measured in rat liver.
For assay [6], the target named is T3, Sterol O-acyltransferase 1 (Rattus norvegicus) (UniProt O70536).
T3 sequence (whole entry): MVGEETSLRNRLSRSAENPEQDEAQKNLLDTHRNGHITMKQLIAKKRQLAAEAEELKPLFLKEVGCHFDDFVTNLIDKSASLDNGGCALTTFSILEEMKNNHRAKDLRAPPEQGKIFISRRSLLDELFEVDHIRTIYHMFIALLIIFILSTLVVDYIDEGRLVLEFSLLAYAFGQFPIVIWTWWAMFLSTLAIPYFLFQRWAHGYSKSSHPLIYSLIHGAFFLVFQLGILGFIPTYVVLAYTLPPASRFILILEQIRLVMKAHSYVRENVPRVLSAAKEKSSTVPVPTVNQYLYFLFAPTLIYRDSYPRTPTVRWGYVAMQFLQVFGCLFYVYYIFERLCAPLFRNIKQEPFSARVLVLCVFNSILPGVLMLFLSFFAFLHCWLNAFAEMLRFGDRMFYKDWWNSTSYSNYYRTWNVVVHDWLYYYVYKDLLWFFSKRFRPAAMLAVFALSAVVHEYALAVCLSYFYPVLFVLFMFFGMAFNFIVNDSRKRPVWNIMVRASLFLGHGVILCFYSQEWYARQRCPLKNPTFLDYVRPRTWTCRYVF
The experiment in a line: ACAT inhibitory activity was measured in rat liver after administration of 30 mg/Kg. The assay is classed as functional, organism-based. The method in brief:
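Male Sprague-Dawley rats (435-460 g) fed Purina chow with compound in diet (calculated 30 mg kg⁻¹ day⁻¹) for 8 days; liver minces incubated in vitro with [1-14C]oleate for 90 min; ACAT activity read as cholesteryl [14C]oleate formed, dpm/100 mg wet weight; means of 2 animals per group.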

Assay [7] has as its system Rattus norvegicus. The experiment in a line: Tested for plasma cholesterol levels against rat after 6.0 hours of oral administration. The assay is classed as functional, organism-based. The method in brief: (§3)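 Male Sprague-Dawley rats (4 per group) intubated orally with 0.6 mL suspension of 1 μCi [4-14C]cholesterol (53 Ci/Mol), corn oil, ethanol, DMSO and 1 mg cholesterol, with or without test agent at 30 mg/kg. Two rats per group bled by cardiac puncture at 2.5 and 6 h; plasma [14C]cholesterol measured as dpm/mL; mean of two animals.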

Assay [8] has as its target T2, Acyl-CoA:cholesterol acyltransferase (Oryctolagus cuniculus). The assay can be described thus: Reduction of ACAT activity after treatment was measured in rabbit aorta. It is filed as functional, tissue-based. The method in brief:
as §2

Assay [9] relates to Rattus norvegicus. The assay can be described thus: Tested for plasma cholesterol levels against rat after 2.5 hours of oral administration. It is filed as functional, organism-based. In short, it runs like this:
as §3

For assay [10], the target named is T2, Acyl-CoA:cholesterol acyltransferase (Oryctolagus cuniculus). The assay can be described thus: In vitro inhibitory activity against Acyl coenzyme A:cholesterol acyltransferase at a concentration of 5 ug/mL.
Assay [11] has as its target T1, Acyl-CoA:cholesterol acyltransferase. The experiment in a line: In vitro inhibitory activity against Acyl coenzyme A:cholesterol acyltransferase; a = inactive. In short, it runs like this: as §1

Take `COc1c2c(c(OC)c3c(=O)cc(CN4CCC(CCC5CCN(Cc6cc(=O)c7c(OC)c8c(c(OC)c7o6)OCC8)CC5)CC4)oc13)CCO2`: the IC50 in assay [1] is 4.19 µM.

Consider `COc1c2occc2c(OC)c2c(=O)cc(CN3CCC(CCC4CCN(Cc5cc(=O)c6c(OC)c7ccoc7c(OC)c6o5)CC4)CC3)oc12`, for which the Plasma total cholesterol with Oryctolagus cuniculus [2] came to 271 mg/dL. For the same compound, the ACAT activity (dpm/100 mg wet wt) in assay [3] worked out at 305; in assay [6] it was 535. Also, the Surface involvement with Oryctolagus cuniculus [4] was <10%. Inhibition in [1] was half-maximal at 1.12 µM (IC50). Besides, the values for the Reduction in [5] and in assay [8] were 62% and 42%, respectively. The values for the Plasma [14C] cholesterol in the assay on Rattus norvegicus [7] and in the assay on Rattus norvegicus [9] were 3880 dpm/mL and 818 dpm/mL, respectively.

`COc1c2occc2c(OC)c2c(=O)cc(CN3CCN(CC(O)CN4CCN(Cc5cc(=O)c6c(OC)c7ccoc7c(OC)c6o5)CC4)CC3)oc12` registered an inhibition in [10] of 7%.

On to `COc1c2occc2c(O)c2c(=O)cc(CN3CCC(CCC4CCN(Cc5cc(=O)c6c(O)c7ccoc7c(OC)c6o5)CC4)CC3)oc12`, for which the IC50 result in [11] was “Not Active”.

In the case of `COc1c2occc2c(OC)c2c(=O)cc(CN3CCN(CCN4CCN(Cc5cc(=O)c6c(OC)c7ccoc7c(OC)c6o5)CC4)CC3)oc12`, the inhibition in assay [10] was determined as 5%.

On to `COc1c2occ(F)c2c(OC)c2c(=O)cc(CN3CCC(CCC4CCN(Cc5cc(=O)c6c(OC)c7c(F)coc7c(OC)c6o5)CC4)CC3)oc12`, for which the 50% inhibitory concentration (IC50) in [1] was < 13.4 µM.

The compound `COc1c2occc2c(OC)c2c(=O)cc(CN3CCC(CCCC4CCN(Cc5cc(=O)c6c(OC)c7ccoc7c(OC)c6o5)CC4)CC3)oc12` had a 50% inhibitory concentration (IC50) in assay [1] of 5.78 µM.

For the compound `COc1c2occc2c(OC)c2c(=O)cc(CN3CCC(C4CCN(Cc5cc(=O)c6c(OC)c7ccoc7c(OC)c6o5)CC4)CC3)oc12`, the inhibition in assay [10] is 0%.
